# In ChEMBL document CHEMBL4673245, “Discovery of AZD9833, a Potent and Orally Bioavailable Selective Estrogen Receptor Degrader and Antagonist” (J Med Chem, 2020):
# Legend:
# [1] = Solubility of compound in stimulated gastric fluid using crystalline form of sample; assay type: physicochemical; settings: simulated gastric fluid
# [2] = Stability of compound at 60 degC and ambient dry condition assessed parent compound remaining measured 2 weeks using crystalline form of sample by chromatographic method; assay type: physicochemical; settings: solid sample, read-out: Stabilty
# [3] = Stability of compound at 40 degC and 75% relative humidity assessed parent compound remaining measured after 3 months using amorphous form of sample by chromatographic method; assay type: physicochemical; settings: solid sample, read-out: Stabilty
# [4] = test system: MCF7; test: Antiproliferative activity against human wild-type MCF7 cells assessed as decrease in estradiol-mediated cell viability incubated for 4 to 6 days by SYTOX Green dye based fluorescence assay; assay type: functional
# [5] = Stability of compound at 40 degC and 75% relative humidity assessed parent compound remaining measured after 3 months using crystalline form of sample by chromatographic method; assay type: physicochemical; settings: solid sample, read-out: Stabilty
# [6] = molecular target: T1, Estrogen receptor (Homo sapiens) (UniProt P03372); test: Induction of ERalpha degradation in human MCF7 cells assessed as maximum degradation incubated for 18 to 24 hrs by Alexa fluor 488/Hoechst staining based immunofluorescence imaging analysis relative to fulvestrant; assay type: cell-based; settings: time lower […], time upper […]
# T1 sequence (whole entry): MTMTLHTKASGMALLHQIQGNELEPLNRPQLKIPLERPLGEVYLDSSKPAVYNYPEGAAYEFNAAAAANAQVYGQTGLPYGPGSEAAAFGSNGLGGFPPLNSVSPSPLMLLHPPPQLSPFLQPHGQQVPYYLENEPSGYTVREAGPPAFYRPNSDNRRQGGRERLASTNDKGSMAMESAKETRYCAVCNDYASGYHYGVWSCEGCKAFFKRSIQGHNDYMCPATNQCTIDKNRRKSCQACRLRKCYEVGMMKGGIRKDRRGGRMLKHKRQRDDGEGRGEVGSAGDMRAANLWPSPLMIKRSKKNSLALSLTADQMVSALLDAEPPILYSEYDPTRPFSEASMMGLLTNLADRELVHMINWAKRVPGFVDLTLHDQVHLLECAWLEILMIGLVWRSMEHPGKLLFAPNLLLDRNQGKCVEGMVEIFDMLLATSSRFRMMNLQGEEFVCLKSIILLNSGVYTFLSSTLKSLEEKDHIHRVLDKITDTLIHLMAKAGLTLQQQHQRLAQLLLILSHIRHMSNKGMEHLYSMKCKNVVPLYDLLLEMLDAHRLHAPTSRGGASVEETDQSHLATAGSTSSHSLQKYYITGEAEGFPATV
# [7] = molecular target: Cytochrome P450 2D6 (Homo sapiens, UniProt P10635); test: Inhibition of CYP2D6 in human liver microsomes; assay type: ADME
# Procedure, shortened: (§1)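 High-throughput human liver microsome panel of five CYP isoforms; inhibition reported as IC50.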
# [8] = molecular target: Histamine H3 receptor (Homo sapiens, UniProt Q9Y5N1); test: Antagonist activity at human histamine H3 receptor expressed in CHO-K1 cells after 10 mins by HTRF assay; assay type: cell-based
# [9] = Dissociation constant, dibasic pKa of compound in 0.1 M potassium chloride in presence of azetidine by UV-vis spectroscopy; assay type: physicochemical
# [10] = Clearance in mouse at 2 mg/kg, iv or 5 mg/kg, po; assay type: ADME, organism-based; settings: in vivo
# [11] = Antitumor activity against human […] cells xenografted in CB17 SCID mouse assessed as tumor growth inhibition at 50 mg/kg, po administered daily via oral gavage for 21 days relative to control; assay type: functional, MCF7; design: scale not given: the % may be the effect or the level left; settings: time 21 day
# [12] = Chemical stability of compound assessed as drug degradation in deuterated buffer at pH 7.4 measured for 8 days; assay type: physicochemical; settings: pH 7.4, 192 h, time 8 day
# [13] = Chemical stability of compound assessed as drug degradation in deuterated buffer at pH 4 measured for 8 days; assay type: physicochemical; settings: pH 4, 192 h, time 8 day
# [14] = Half-life in rat at 0.5 mg/kg, iv or 1 mg/kg, po; assay type: ADME, organism-based; settings: in vivo
# Procedure, shortened: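 Rat PK: single IV dose 0.5 mg/kg and oral dose 1 mg/kg, formulated in 5% DMSO:95% hydroxypropyl-β-cyclodextrin (30% w/v), dosed at 1 mL/kg IV and 4 mL/kg PO.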
# [15] = molecular target: Cytochrome P450 3A4 (Homo sapiens, UniProt P08684); test: Inhibition of CYP3A4 in human liver microsomes; assay type: ADME; procedure, shortened: as §1
# [16] = Chemical stability of compound assessed as drug degradation in buffer at pH 7.4 stored at 22 to 60 degreeC measured after 5 days; assay type: physicochemical; settings: pH 7.4, 120 h, time 5 day
# [17] = molecular target: Cytochrome P450 2C9 (Homo sapiens, UniProt P11712); test: Inhibition of CYP2C9 in human liver microsomes; assay type: ADME; procedure, shortened: as §1
# Chain of Cytochrome P450 2C9 (P11712 whole entry): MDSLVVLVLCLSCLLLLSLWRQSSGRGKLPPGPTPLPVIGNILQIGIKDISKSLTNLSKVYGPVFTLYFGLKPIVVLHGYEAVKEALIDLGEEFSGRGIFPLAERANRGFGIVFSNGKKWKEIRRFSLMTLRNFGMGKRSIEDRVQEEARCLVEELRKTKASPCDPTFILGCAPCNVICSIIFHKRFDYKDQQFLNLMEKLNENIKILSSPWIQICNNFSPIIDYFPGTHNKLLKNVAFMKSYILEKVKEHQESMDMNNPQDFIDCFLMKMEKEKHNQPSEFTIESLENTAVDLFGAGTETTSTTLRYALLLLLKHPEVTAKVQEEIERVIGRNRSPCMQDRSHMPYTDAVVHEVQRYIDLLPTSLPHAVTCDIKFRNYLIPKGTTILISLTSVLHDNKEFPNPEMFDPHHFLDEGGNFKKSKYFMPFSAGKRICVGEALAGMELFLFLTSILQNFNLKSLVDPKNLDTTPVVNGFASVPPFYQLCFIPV
# Chain of Histamine H3 receptor (Q9Y5N1 whole entry): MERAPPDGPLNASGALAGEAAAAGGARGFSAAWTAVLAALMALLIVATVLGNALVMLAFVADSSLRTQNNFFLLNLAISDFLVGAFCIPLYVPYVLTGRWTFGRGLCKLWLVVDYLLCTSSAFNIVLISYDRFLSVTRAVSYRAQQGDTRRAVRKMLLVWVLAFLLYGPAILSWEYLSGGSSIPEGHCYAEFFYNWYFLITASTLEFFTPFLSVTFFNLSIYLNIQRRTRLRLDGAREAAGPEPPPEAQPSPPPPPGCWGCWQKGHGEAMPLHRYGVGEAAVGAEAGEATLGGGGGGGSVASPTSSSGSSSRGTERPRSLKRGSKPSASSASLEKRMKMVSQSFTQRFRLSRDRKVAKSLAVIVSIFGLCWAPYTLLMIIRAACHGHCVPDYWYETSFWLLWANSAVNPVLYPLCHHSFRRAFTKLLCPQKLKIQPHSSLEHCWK
# Chain of Cytochrome P450 2D6 (P10635 whole entry, canonical isoform): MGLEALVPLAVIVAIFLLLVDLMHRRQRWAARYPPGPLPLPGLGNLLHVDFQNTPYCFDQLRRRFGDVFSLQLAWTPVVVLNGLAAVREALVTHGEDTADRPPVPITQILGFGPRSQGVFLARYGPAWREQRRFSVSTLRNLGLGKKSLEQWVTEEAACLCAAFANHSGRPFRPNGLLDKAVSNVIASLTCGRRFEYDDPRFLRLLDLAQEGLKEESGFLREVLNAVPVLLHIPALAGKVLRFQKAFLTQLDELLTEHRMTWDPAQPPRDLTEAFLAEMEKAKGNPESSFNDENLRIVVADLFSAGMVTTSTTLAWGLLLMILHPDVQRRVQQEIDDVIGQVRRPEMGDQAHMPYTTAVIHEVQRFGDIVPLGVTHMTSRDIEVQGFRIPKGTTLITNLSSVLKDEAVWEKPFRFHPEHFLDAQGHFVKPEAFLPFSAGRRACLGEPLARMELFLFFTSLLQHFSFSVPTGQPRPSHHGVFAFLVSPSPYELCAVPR
# Chain of Cytochrome P450 3A4 (P08684 whole entry): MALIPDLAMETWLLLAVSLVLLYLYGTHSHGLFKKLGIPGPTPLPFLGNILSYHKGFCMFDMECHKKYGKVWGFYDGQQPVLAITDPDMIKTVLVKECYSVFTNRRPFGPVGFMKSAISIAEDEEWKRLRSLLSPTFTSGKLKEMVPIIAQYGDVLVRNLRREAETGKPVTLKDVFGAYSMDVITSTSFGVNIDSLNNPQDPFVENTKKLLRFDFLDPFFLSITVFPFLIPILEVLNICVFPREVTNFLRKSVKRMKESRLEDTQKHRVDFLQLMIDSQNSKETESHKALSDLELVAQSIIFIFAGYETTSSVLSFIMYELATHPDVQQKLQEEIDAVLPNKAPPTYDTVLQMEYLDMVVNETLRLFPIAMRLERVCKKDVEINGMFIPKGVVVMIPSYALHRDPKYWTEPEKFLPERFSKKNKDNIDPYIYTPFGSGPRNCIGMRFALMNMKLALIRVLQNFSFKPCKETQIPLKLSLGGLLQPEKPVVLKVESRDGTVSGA
smiles,measurement,setting,value
C[C@@H]1Cc2c(ccc3[nH]ncc23)[C@@H](c2ccc(NC3CN(CCCF)C3)cn2)N1CC(F)(F)F [CAMIZESTRANT],solubility thermodynamic,[1],> 10000 µg/mL
same,remaining at 336 h,[2],99.4%
same,remaining at 2190 h,[3],90.5%
same,IC50,[4],5.01 nM
same,remaining at 2190 h,[5],99.3%
same,Emax,[6],99%
same,IC50,[7],4300 nM
same,IC50,[8],330 nM
same,pKa,[9],8.4
same,clearance,[10],59 mL/min/kg
same,Activity,[11],53%
same,Stabilty,[12],Stable
same,Stabilty,[13],Stable
same,half-life,[14],3 h
same,IC50,[15],2200 nM
same,Stabilty,[16],Unstable
same,IC50,[17],> 30000 nM
